Screening results as filed in PubChem.
Rows were chosen to be rich in hits. Some 1.3% of all compounds tested hit in one or more screens of this group.
PfGluPho inh: PfG6PD enzyme inhibitors, primary screen, biochemical, fluorescence intensity, uHTS; hit rate 0.78% among 350,000; inhibition, % at 20 µM; PfGluPho enzyme, NADPH resazurin-diaphorase fluorescence; AID 504690, 2011;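 active means inhibition reaching at least a set limit at 20 µM in the primary screen, cut at about 59% in these data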;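 further: 0% = DMSO wells with substrate and 100% = DMSO wells lacking glucose-6-phosphate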
Diaph inh CS: diaphorase inhibitors and chemical oxidizers, primary screen, counter-screen for diaphorase-coupled primary assays, biochemical, uHTS, resorufin fluorescence | AID 1217, 2008 | hit rate 0.69% among 190,000 | inhibition, % at 20 µM | diaphorase resazurin-to-resorufin fluorescence, NADH, 16 min; bacterial (C. kluyveri) enzyme, not human;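 active means primary screen inhibition at 20 µM above a set limit, cut at about 50% in these data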;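 further: plate controls were DMSO with full reaction for no effect and wells lacking NADH for full effect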
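Detection: fluorescence of resorufin formed from resazurin, Ex 544/Em 590 nm; test system: Clostridium kluyveri diaphorase enzyme; amount: 0.14 U/mL diaphorase, enzyme working solution; times: 16-min room-temperature incubation before reading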
G6PDH CS: L. mesenteroides G6PDH inhibitors, counter-screen for G6PDH-coupled screening assays, biochemical, Leuconostoc mesenteroides enzyme; AID 1020, 2008; hit rate 0.12% among 200,000; Purified L. mesenteroides G6PDH, diaphorase/resazurin coupled fluorescence, 45 min; glucose-6-phosphate dehydrogenase [Leuconostoc mesenteroides]; inhibition, % at 5 µM; in the data active means inhibition above about 50%
HKDC1 inhibitor: HKDC1 hexokinase inhibitors, primary screen, biochemical, fluorescence, uHTS. Q2TB90. recombinant HKDC1, G6PDH/diaphorase resazurin coupled fluorescence. inhibition, % at 20 µM. hit rate 0.16% among 340,000;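 active means inhibition above about 35% when tested at 20 µM, limit read from the data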;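 further: plate controls were DMSO wells with enzyme for no effect and DMSO wells lacking enzyme for full effect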
Target sequence (Q2TB90 whole entry, looked up): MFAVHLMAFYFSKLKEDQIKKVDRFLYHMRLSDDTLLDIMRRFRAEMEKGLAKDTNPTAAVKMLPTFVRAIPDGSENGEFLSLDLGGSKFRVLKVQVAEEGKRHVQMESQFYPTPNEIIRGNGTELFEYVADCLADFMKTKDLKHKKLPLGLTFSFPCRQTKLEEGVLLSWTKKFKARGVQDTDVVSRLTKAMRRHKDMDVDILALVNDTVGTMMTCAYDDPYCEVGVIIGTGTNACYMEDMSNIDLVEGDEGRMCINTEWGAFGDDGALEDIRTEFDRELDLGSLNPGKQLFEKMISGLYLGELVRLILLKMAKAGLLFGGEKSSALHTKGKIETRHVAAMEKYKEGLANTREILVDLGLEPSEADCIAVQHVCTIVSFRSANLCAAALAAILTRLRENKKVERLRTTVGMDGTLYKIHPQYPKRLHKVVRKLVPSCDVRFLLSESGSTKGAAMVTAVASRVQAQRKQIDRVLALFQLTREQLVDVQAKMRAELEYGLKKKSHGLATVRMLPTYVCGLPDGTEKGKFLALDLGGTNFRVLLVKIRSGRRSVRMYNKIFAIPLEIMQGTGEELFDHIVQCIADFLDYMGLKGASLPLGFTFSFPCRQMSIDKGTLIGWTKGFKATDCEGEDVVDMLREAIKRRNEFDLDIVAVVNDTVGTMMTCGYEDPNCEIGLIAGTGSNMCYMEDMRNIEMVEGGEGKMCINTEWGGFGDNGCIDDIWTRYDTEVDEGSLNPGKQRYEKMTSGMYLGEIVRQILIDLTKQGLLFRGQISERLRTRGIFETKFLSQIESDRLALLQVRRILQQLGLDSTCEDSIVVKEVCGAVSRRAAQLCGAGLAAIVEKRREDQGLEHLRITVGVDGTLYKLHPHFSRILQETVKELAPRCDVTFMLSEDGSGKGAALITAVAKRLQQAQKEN
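test system = in-house recombinant HK5 (HKDC1) enzyme | amount = HKDC1 at 5 µg/mL | control set = DMSO-enzyme wells negative, buffer-substituted wells positive | compound = one dose of 20 µM, 1% DMSO | schedule = reaction time 90 min, room temperature, protected from light | technique = resorufin fluorescence at 613 nm | reagent = glucose with 1 mM ATP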
Diaphorase act: compounds boosting diaphorase resazurin reduction – biochemical, uHTS, resorufin fluorescence, counter-screen for diaphorase-coupled primary assays, primary screen. Diaphorase/resazurin coupled assay, 16 min; stronger effect = higher value; 1 = vehicle wells, 0 = NADH-free wells. activation factor at 20 µM. hit rate 0.005% among 190,000. AID 1229, 2008;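 active means diaphorase activity raised at least twofold by the compound at 20 µM; inactive means activation factor below 2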
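Assay system: Purified diaphorase enzyme from Clostridium kluyveri | Amount: Enzyme 0.07 U/mL final | Dosing: Compound 20 µM once, DMSO 1% | Timing: 16 min reaction at room temperature | Detection: Fluorescence, excitation 544 nm and emission 590 nm | Evaluation: Higher resorufin formation from activation or reduction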
HKDC1 act conf: HKDC1 hexokinase activators, confirmation, biochemical, single concentration | shares compounds with HKDC1 inhibitor | recombinant HKDC1, G6PDH/diaphorase resazurin fluorescence; stronger effect = lower value | inhibition, % at 20 µM | hit rate 14% among 740 | AID 504708, 2011;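 active means inhibition at or below a set negative limit, negative inhibition meaning the enzyme was activated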
Numbers without * were called inactive; nt = not tested or not shown.

SMILES | PfGluPho inh | Diaph inh CS | G6PDH CS | HKDC1 inhibitor | Diaphorase act | HKDC1 act conf
O=C(NC1=NCCS1)C1Cc2ccccc2CN1C(=O)c1ccccc1 (centres undefined) | 28 | 4 | 9 | 2 | 1 | nt
O=C(O)c1cccc(-n2cccc2/C=C2/NC(=O)N(c3ccc(Cl)cc3)C2=O)c1 | 18 | 62* | 6 | 61* | 0.4 | 37
CCCOc1ccc(/C=N/NC(=S)Nc2ccccc2[N+](=O)[O-])c(O)c1 | 1 | 2 | 9 | -48 | 1 | -48*
Oc1cc(CNC2CCCCC2)c(O)cc1CNC1CCCCC1 | 81* | nt | nt | 34 | nt | 32
O=C(CSc1nnc(-c2cccnc2)s1)Nc1ccnc2ccccc12 | 28 | 19 | 15 | 35 | 0.8 | 18
Cc1cc2cc(CCNC(=O)c3cccc([N+](=O)[O-])c3)c(=O)[nH]c2cc1C | 9 | 36 | -2 | 40* | 0.6 | 16
Oc1c(Br)cc(Br)cc1/C=N/c1nc2c(s1)CCCC2 | 80* | nt | nt | 37* | nt | -2
CCOC(=O)c1c(C)[nH]c(C)c1S(=O)(=O)N(C)CC(=O)Nc1ccc(C)cn1 | -4 | nt | nt | 5 | nt | nt
O=C(Cc1cccs1)Nc1cccc([N+](=O)[O-])c1 | 11 | -4 | 6 | -8 | 1 | nt
CCCCOc1cccc(C(=O)NC(=S)Nc2ccc(Cl)c(C(=O)O)c2)c1 | -7 | 62* | 1 | -13 | 0.4 | nt
CCC(=O)Nc1nc(C)nc(C)c1C(C)=O | -7 | -6 | 6 | -5 | 1.1 | nt
N=c1c(C(=O)NC2CCCCC2)cc2c(=O)n3ccccc3nc2n1Cc1ccc(F)cc1 | 15 | nt | nt | -3 | nt | nt
O=C1c2ccccc2C(=O)c2c1ccc1c(=O)n(C3CCCCC3)[nH]c21 | -7 | 24 | 30 | 26 | 0.8 | nt
COc1ccc(-c2c(-c3cc(OC)c(OC)c(OC)c3)noc2C)cn1 | 9 | nt | nt | 3 | nt | nt
CN(C)c1nc(N/N=C\c2ccc(Cl)c([N+](=O)[O-])c2)nc(Nc2ccc(F)cc2)n1 | 16 | nt | nt | 1 | nt | nt
O=C(CCc1ccccc1)NCC(=O)N/N=C/c1ccc(O)cc1O | -27 | nt | nt | -43 | nt | -6
COc1cccc2cc(C(=O)Nc3ccc(F)cc3)c(=Nc3ccc(C(=O)O)cc3)oc12 | -9 | 62* | 0 | 77* | 0.4 | 9
O=C(c1n[nH]c2ccccc12)N1CCOCC1 | 4 | 0 | -1 | -11 | 1 | nt
S=c1[nH]nc(-c2cc(-c3ccco3)[nH]n2)n1-c1ccccc1Cl | 49 | 71* | 7 | 10 | 0.3 | nt
CCSc1ncccc1C(=O)N[C@@H](CCSC)C(=O)OC | -13 | nt | nt | 0 | nt | nt
Cc1onc(C(=O)Nc2ccc(OC(F)(F)F)cc2)c1[N+](=O)[O-] | 12 | nt | nt | 79* | nt | -15
O=C(CNC(=O)/C=C/c1ccco1)N=Nc1c(O)[nH]c2ccccc12 | 28 | nt | nt | 51* | nt | 39
Cc1ccc2c(c1)C1C=CCC1C(C(=O)O)N2 (centres undefined) | nt | 63* | 2 | nt | 0.4 | nt
COc1ccc(N=NC2=C(O)CC(C)(C)CC2=O)cc1 | -1 | 8 | 5 | 0 | 0.9 | nt
O=c1cc(O)c2sc(Nc3ccc(F)c(Cl)c3)nc2[nH]1 | 17 | 44 | 11 | 46* | 0.6 | -20
SMILES | PfGluPho inh | Diaph inh CS | G6PDH CS | HKDC1 inhibitor | Diaphorase act | HKDC1 act conf
Nc1nc(N2CCN(c3ccccn3)CC2)nc2ccccc12 | -51 | nt | nt | -58 | nt | -44*
Cc1ccc(C(=O)O)cc1-c1ccc(/C=C2\SC(=O)N(CC(=O)Nc3ccccc3)C2=O)o1 | -2 | 57* | 9 | 12 | 0.4 | nt
Cc1onc(-c2ccccc2)c1C(=O)NNC(=S)NC(=O)c1ccc(Br)cc1 | -35 | 40 | -16 | -51 | 0.6 | -57*
COc1ccc(C(C)=O)cc1CSCCC(=O)O | 8 | 11 | -2 | 0 | 0.9 | nt
COc1ccc(CC(=O)N(Cc2ccccc2)c2ccc(C)cc2)cc1S(=O)(=O)N1CCOCC1 | 9 | nt | nt | 33 | nt | -30
Cc1sc2nc[nH]c(=S)c2c1-c1ccccc1 | 9 | 82* | -8 | 9 | 0.2 | nt
COc1ccc2c(c1)/C(=C\c1cccc(/C=C3/C(=O)Nc4ccc(OC)cc43)n1)C(=O)N2 | 22 | nt | nt | 37* | nt | 24
CCCCNC(=O)CCCN1C(=O)c2cccnc2Sc2ccccc21 | 5 | nt | nt | -3 | nt | nt
Cc1cc(C)n2nc(SCc3nnc(SCc4ccccc4Cl)s3)nc2n1 | 19 | 58* | -10 | 41* | 0.4 | 43
O=C(c1cccc(S(=O)(=O)N2CCCC2)c1)N1CCN(Cc2ccccc2)CC1 | -7 | nt | nt | -3 | nt | nt
COc1ccc(C(CC(=O)c2ccc(C)cc2)Sc2ccccc2N)cc1 (centres undefined) | 30 | nt | nt | nt | nt | nt
O=C(OCn1ncc(Cl)c(Cl)c1=O)c1ccc(C(F)(F)F)cc1 | 8 | 5 | 9 | 46* | 0.9 | 2
CCOc1ccc(Oc2cc(C)nc(SC)n2)nn1 | -1 | -4 | 0 | 3 | 1 | nt
COP(=O)(OC)c1ccc(NCc2cc(O)ccc2O)cc1 | 49 | nt | nt | 43* | nt | 53
COc1ccc(/C=C2\CCn3c2nc2cc(C(=O)O)ccc2c3=O)cc1 | 5 | nt | nt | 5 | nt | nt
COc1ccc(N(CCN2C(=O)c3ccccc3C2=O)C(=O)c2cccc([N+](=O)[O-])c2)cc1 | 3 | 6 | 24 | -1 | 0.9 | nt
COc1ccc(N2CC(C(=O)Nc3ccc([N+](=O)[O-])cc3Br)CC2=O)cc1 (centres undefined) | -3 | nt | nt | -5 | nt | nt
CCC[n+]1c2ccccc2cc2ccccc21 | 31 | nt | nt | 37* | nt | 0
CCOC(=O)c1sc(NC(=O)CC2OC(=O)c3ccccc32)nc1C (centres undefined) | 8 | nt | nt | 8 | nt | nt
CC1CC(C)(C)NC(=S)N1CCCC(=O)Nc1ccccc1F (centres undefined) | 3 | 18 | -6 | -7 | 0.8 | nt
Fc1ccccc1/C=N/n1cc(-c2ccccc2)[nH]c1=S | 48 | nt | nt | -3 | nt | nt
CCCc1nc2oc3c(NCCOCCO)ncnc3c2c2c1COC(C)(C)C2 | 44 | 35 | 0 | 39* | 0.6 | 42
CC(=O)n1cc(N(C(=O)CCl)c2ccccc2)c2ccccc21 | -1 | nt | nt | 35 | nt | 9
CCOc1ccc(/C=C2/SC(=S)N(CCC(=O)Nc3ccc(C(=O)O)cc3)C2=O)cc1 | -25 | nt | nt | 43* | nt | -42*
